Activity calls are given as the source filed them. No cut-off for these calls is given here.
Tests used:
Type in all cases: functional, cell-based
A549 [1] = assay: Antiproliferative activity against human A549 cells assessed as cell growth inhibition after 48 hrs by XTT assay; details: A549, 48 h
Outline: (§1)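 NB4 grown in RPMI 1640 with 10% FBS and penicillin/streptomycin, A549 and MCF-7 in DMEM, all at 37 °C and 5% CO2. Cells seeded at 1.5∙10⁴ (NB4) or 1.0∙10⁴ (A549, MCF-7) per well. Adherent lines dosed 24 h after plating, NB4 shortly after. Triplicate concentrations from 0.1 to 100, DMSO control at 0.5% v/v. After 48 h exposure, XTT added for 2 h. A450 minus A690 read, GI50 reported with SE.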

MCF7 [2] = assay: Antiproliferative activity against human MCF7 cells assessed as cell growth inhibition after 48 hrs by XTT assay; details: MCF7, 48 h; outline: as §1
[3] = Antiproliferative activity against human NB4 cells assessed as cell growth inhibition after 48 hrs by XTT assay; details: NB-4, 48 h; outline: as §1
MCF7 [4] = assay: Cell cycle arrest in human MCF7 cells assessed as increase in cell population at G2/M phase at 10 uM after 48 hrs by flow cytometry
Outline: (§2)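 Cells seeded in 6-well plates at 1∙10⁶ (NB4) or 0.45∙10⁶ (A549, MCF-7) per well. Treated for 48 h at 10 (NB4, MCF-7), 20 and 30 (A549), or, for NB4, a lower 5; DMSO solvent control. Cell cycle phase distribution and sub-G1 measured by flow cytometry. Mean of two independent experiments.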

MCF7 [5] = assay: Cell cycle arrest in human MCF7 cells assessed as increase in cell population at S phase at 10 uM after 48 hrs by flow cytometry; outline: as §2
A549 [6] = assay: Cell cycle arrest in human A549 cells assessed as slight increase in cell accumulation at G2/M phase at 20 uM after 48 hrs by flow cytometry; outline: as §2
A549 [7] = assay: Cell cycle arrest in human A549 cells assessed as increase in cell population at S phase at 30 uM after 48 hrs by flow cytometry; outline: as §2
A549 [8] = assay: Cell cycle arrest in human A549 cells assessed as slight increase in cell population at S phase at 20 uM after 48 hrs by flow cytometry; outline: as §2
A549 [9] = assay: Induction of apoptosis in human A549 cells at 20 to 30 uM after 24 to 48 hrs by annexin V binding assay
Outline: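 Cells seeded in 6-well plates at 1∙10⁶ (NB4) or 0.45∙10⁶ (A549, MCF-7) per well. Treated at 5 (NB4), 20 and 30 (A549) or 10 (MCF-7). Apoptotic cell percentage measured by annexin V binding after 24 and 48 h. Mean of two independent experiments.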

| Structure (SMILES) | IC50 (A549 [1]) [µM] | IC50 (MCF7 [2]) [µM] | IC50 [3] [µM] | Activity (MCF7 [4]) | Activity (MCF7 [5]) | Activity (A549 [6]) | Activity (A549 [7]) | Activity (A549 [8]) | Activity (A549 [9]) |
| --- | --- | --- | --- | --- | --- | --- | --- | --- | --- |
| COc1ccc(C(=O)/C(=C/c2ccc(Cl)cc2Cl)CC(C)OC(C)=O)cc1 (stereo not drawn) | 40.3 | > 100 | 36.8 | – | – | – | – | – | – |
| C=C(C(=O)c1ccc(OC)cc1)C(OC(C)=O)C(CC)CC (stereo not drawn) | 32.9 | 38.9 | 11.8 | – | – | – | – | – | – |
| COc1ccc(C(=O)/C(=C/c2ccc([N+](=O)[O-])cc2)CCOC(C)=O)cc1 | > 100 | > 100 | > 100 | – | – | – | – | – | – |
| COc1ccc(C(=O)/C(=C/c2ccc(Cl)cc2Cl)CC2CCCCC2)cc1 | > 100 | > 100 | 48.9 | – | – | – | – | – | – |
| C/C=C(\COC(=O)c1ccccc1)C(=O)c1ccc(OC)cc1 | > 100 | 29.8 | 16.2 | – | – | – | – | – | – |
| C=C(C/C(=C\c1ccc(C)cc1)C(=O)c1ccccc1)C(=O)c1ccccc1 | 20.9 | 15.9 | 7.6 | – | – | – | – | – | – |
| C=C(C(=O)c1ccc(OC)cc1)C(OC(C)=O)c1ccc([N+](=O)[O-])cc1 (stereo not drawn) | 21.3 | 6.1 | 10.3 | – | – | – | – | – | – |
| COc1ccc(C(=O)/C(=C/C2CCCCC2)CCOC(C)=O)cc1 | > 100 | > 100 | > 100 | – | – | – | – | – | – |
| CC(=O)OC/C(=C\c1ccc(Cl)cc1Cl)C(=O)c1ccccc1 | 97 | 8.7 | 6.6 | Active | Active | – | – | – | – |
| CCC(/C=C(\COC(C)=O)C(=O)c1ccc(OC)cc1)CC | > 100 | 13.7 | 9.5 | – | – | – | – | – | – |
| C=C(C/C(=C\c1ccc(OC(=O)c2ccccc2)cc1)C(=O)c1ccccc1)C(=O)c1ccccc1 | 44.4 | 61.6 | 8 | – | – | – | – | – | – |
| CC(=O)OC/C(=C/c1ccc(Cl)cc1Cl)C(=O)c1ccccc1 | 74.5 | 31.7 | 12.6 | – | – | – | – | – | – |
| COc1ccc(C(=O)/C(=C/c2c(F)c(F)c(F)c(F)c2F)CC(C)OC(C)=O)cc1 (stereo not drawn) | 91.7 | > 100 | 49 | – | – | – | – | – | – |
| C=C(C(=O)c1ccc(OC)cc1)C(OC(=O)c1ccccc1)c1ccc([N+](=O)[O-])cc1[N+](=O)[O-] (stereo not drawn) | 13 | > 100 | 10 | – | – | Active | – | – | – |
| COc1ccc(C(=O)/C(=C/c2ccccc2F)CCOC(C)=O)cc1 | > 100 | > 100 | > 100 | – | – | – | – | – | – |
| CC(=O)OC/C(=C/c1ccccc1F)C(=O)c1ccccc1 | 20.3 | 39.8 | 8.3 | – | – | – | – | – | – |
| COc1ccc(C(=O)/C(=C/c2ccccc2F)COC(C)=O)cc1 | 22.5 | 30 | 8.2 | – | – | – | – | – | – |
| C=C(C(=O)c1ccc(OC)cc1)C(OC(=O)c1ccccc1)c1ccccc1F (stereo not drawn) | 73.7 | 34.2 | 14.3 | – | – | – | – | – | – |
| COc1ccc(C(=O)/C(=C/c2ccc(Cl)cc2Cl)CCOC(C)=O)cc1 | 69.2 | 83.4 | 34.8 | – | – | – | – | – | – |
| C=C(C(=O)c1ccc(OC)cc1)C(O)c1ccccc1Cl (stereo not drawn) | 28.5 | 29.6 | 8.1 | – | – | – | – | – | – |
| C=C(C(=O)c1ccc(OC)cc1)C(OC(C)=O)c1ccccc1F (stereo not drawn) | 67.3 | 18 | 9.5 | – | – | – | – | – | – |
| C=C(C(=O)c1ccc(OC)cc1)C(OC(=O)c1ccccc1)c1ccc(Cl)cc1Cl (stereo not drawn) | 79.2 | 26.8 | 9.7 | – | – | – | – | – | – |
| COc1ccc(C(=O)/C(=C/c2ccc(Cl)cc2Cl)CN(C)C(=O)c2ccccc2)cc1 | 32.4 | 39.7 | 24 | – | – | – | – | – | – |
| C=C(C(=O)c1ccc(OC)cc1)C(O)c1ccc(Cl)cc1Cl (stereo not drawn) | 70 | 9 | 26.1 | – | – | – | – | – | – |
| C=C(C(=O)c1ccc(OC)cc1)C(O)c1ccccc1F (stereo not drawn) | 15.7 | 30.9 | 6.9 | – | – | – | – | – | – |
| COc1ccc(C(=O)/C(=C/c2ccc(Cl)cc2Cl)CN2CCOCC2)cc1 | > 100 | 42.3 | 8.5 | – | – | – | – | – | – |
| COc1ccc(C(=O)/C(=C/c2ccccc2Cl)COC(=O)c2ccccc2)cc1 | 20.1 | 9 | 7 | Active | Active | Active | Active | Active | Active |
| COc1ccc(C(=O)/C(=C/C2CCCCC2)CN(C)C(=O)c2ccccc2)cc1 | 69.7 | 32.7 | 32.4 | – | – | – | – | – | – |

— ChEMBL document CHEMBL3421532, “Synthesis and antiproliferative activity of α-branched α,β-unsaturated ketones in human hematological and solid cancer cell lines” (Eur J Med Chem, 2015)
